In series [1] the test system is Plasmodium falciparum. The experiment in a line: Antimalarial activity against Plasmodium falciparum T9-96. It counts as functional, organism-based. In short, it runs like this: (§1)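 P. falciparum (Thai isolates; K1 uncloned, T9-96 cloned) kept in continuous culture in human erythrocytes, RPMI 1640 with 25 mM HEPES, 32 mM NaHCO3, 10% human serum, gassed 3% O2/4% CO2/93% N2. 48-h assay at 1% initial parasitaemia, 5% haematocrit; drugs from ethanol stocks (final <1% ethanol).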

Series [2] is described as follows: pKa value of compound was evaluated. Type of series: physicochemical.
The subject of series [3] is Plasmodium falciparum. The experiment in a line: Antimalarial activity against Plasmodium falciparum K1. It counts as functional, organism-based. In short, it runs like this: as §1

Turning to `CCN(CC)Cc1cc(Nc2ccnc3cc(Cl)ccc23)ccc1O`, the IC50 was determined as 20 nM in the series on Plasmodium falciparum [1] and 24 nM in the series with Plasmodium falciparum [3]. Besides, the pKa in series [2] was 4.95.
Consider `CCN(CC)Cc1c(O)cc(F)c(Nc2ccnc3cc(Cl)ccc23)c1F`, for which the IC50 in the series with Plasmodium falciparum [1] stood at 34 nM; in the series on Plasmodium falciparum [3] it was 41 nM. The same compound showed a pKa in series [2] of 2.59.
The like results for `CCN(CC)Cc1cc(Nc2ccnc3cc(Cl)ccc23)c(F)c(F)c1O` were, in that order, 40 nM, 56 nM and 3.42.
On the same counts, the results for `CCN(CC)Cc1c(O)c(F)c(F)c(Nc2ccnc3cc(Cl)ccc23)c1F` are 291 nM, 500 nM and 2.17.
The like results for `CCN(CC)Cc1cc(Nc2ccnc3cc(Cl)ccc23)cc(F)c1O` were, in that order, 37 nM, 42 nM and 3.96.
On to `CCN(CC)Cc1cc(Nc2ccnc3cc(Cl)ccc23)ccc1F`, for which the IC50 in the series with Plasmodium falciparum [1] was found to be 40 nM; in the series with Plasmodium falciparum [3], 59 nM. Further, the pKa in series [2] was found to be 4.39.

For the origin of these results see ChEMBL document CHEMBL1127823, “The effect of fluorine substitution on the metabolism and antimalarial activity of amodiaquine” (J Med Chem, 1994).
